Results taken from ChEMBL document CHEMBL1156649, “Benzoic acid derivatives from Piper species and their antiparasitic activity” (J Nat Prod, 2008).
In brackets after ≈: the same amount, converted by molar mass.

Experiments:
Assay type in all cases: functional, organism-based
Trypanosoma cruzi = test: Antitrypanosomal activity against Trypanosoma cruzi Tulahuen
Leishmania amazonensis = test: Antileishmanial activity against Leishmania amazonensis PH8 promastigotes
How it was run: (§1)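 Promastigotes grown at 28 °C in stationary culture, seeded at 1 × 10^4 per 100 µL well in RPMI 1640-based Leishmania medium. DMSO-dissolved samples added to give 100 µg/mL final and serial dilutions. IC50 = concentration causing 50% reduction in parasite viability. Pentamidine (10 µg/mL) positive control.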

Leishmania braziliensis = test: Antileishmanial activity against Leishmania braziliensis 2903 promastigotes; how it was run: as §1
Plasmodium falciparum = test: Antiplasmodial activity against chloroquine-sensitive Plasmodium falciparum F32-Tanzania
How it was run: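 Culture per Trager and Jensen on glucose-enriched RPMI 1640 with 10% human serum at 37 °C. After 24 h, medium replaced with fresh medium containing compound at 0.1, 1 and 10 µg/mL, then incubated 48 h more. Blood smears on day 3; parasitemia compared with control. IC50 read graphically from concentration versus % inhibition. Chloroquine (0.1 µg/mL) positive control. Triplicate.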

Leishmania donovani = test: Antileishmanial activity against Leishmania donovani PP75 promastigotes; how it was run: as §1

Row | Compound | IC50 (Trypanosoma cruzi) | IC50 (Leishmania amazonensis) | IC50 (Leishmania braziliensis) | IC50 (Plasmodium falciparum) | IC50 (Leishmania donovani)
1 | C=C(C)C(O)Cc1cc(C(=O)O)cc(CC=C(C)C)c1O (racemic) | > 20 µg/mL | 67.6 µg/mL (≈ 233 µM) | 67.6 µg/mL (≈ 233 µM) | > 10 µg/mL | 67.3 µg/mL (≈ 232 µM)
2 | C=C(C)C(O)Cc1cc(C(=O)OC)cc(O)c1O (racemic) | 16.4 µg/mL (≈ 65 µM) | 89.5 µg/mL (≈ 355 µM) | 81.9 µg/mL (≈ 325 µM) | > 10 µg/mL | 81.9 µg/mL (≈ 325 µM)
3 | COc1c(/C=C/C(C)(C)O)cc(C(=O)O)cc1CC=C(C)C | > 20 µg/mL | > 100 µg/mL | 78.8 µg/mL (≈ 259 µM) | > 10 µg/mL | > 100 µg/mL
4 | COC(=O)c1cc(O)c(O)c(CC=C(C)C)c1 | 18.5 µg/mL (≈ 78.3 µM) | 18.2 µg/mL (≈ 77 µM) | 13.8 µg/mL (≈ 58.4 µM) | 4.1 µg/mL (≈ 17.4 µM) | 18.5 µg/mL (≈ 78.3 µM)
5 | CC(C)=CCc1cc(C(=O)O)cc(CC=C(C)C)c1O | > 20 µg/mL | 45.3 µg/mL (≈ 165 µM) | 34.1 µg/mL (≈ 124 µM) | > 10 µg/mL | 40 µg/mL (≈ 146 µM)
6 | C=C(C)C(O)Cc1cc(C(=O)OC)ccc1O (stereo not given) | 15.6 µg/mL (≈ 66 µM) | 78.2 µg/mL (≈ 331 µM) | 74.4 µg/mL (≈ 315 µM) | 10 µg/mL (≈ 42.3 µM) | 86.9 µg/mL (≈ 368 µM)
7 | COC(=O)c1ccc(O)c(CC=C(C)C)c1 | > 20 µg/mL | 74.4 µg/mL (≈ 338 µM) | 74.4 µg/mL (≈ 338 µM) | 2.8 µg/mL (≈ 12.7 µM) | 62.5 µg/mL (≈ 284 µM)
